ChEMBL document CHEMBL1148398, “Design, synthesis, and biological evaluation of thio-containing compounds with serum HDL-cholesterol-elevating properties” (2004)

What was measured:
Assay type in all cases: functional
Rattus norvegicus [1] = experiment: Percent change in high-density lipoprotein cholesterol in hypercholesterolemic rats dosed at 100 mg/kg/day for 8 days
Rattus norvegicus [2] = experiment: Percent change in total plasma cholesterol in hypercholesterolemic rats dosed at 100 mg/kg/day for 8 days
Rattus norvegicus [3] = experiment: Percent change in very low-density lipoprotein cholesterol following oral administration of compound in normal chow-fed rats at 100 mg/kg/day for 4 days
Procedure, shortened: (§1)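 Chow-fed male Sprague–Dawley CD rats, 60–80 g, gavaged 100 mg/kg/day for 4 days in 1.3% Tween 80/0.25% CMC. Fasted overnight, bled 24 h after the last dose. Total cholesterol and glycerol-blanked triglycerides read enzymatically; lipoproteins by FPLC with cholesterol per fraction. % change versus control; six per group, p < 0.05.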

Cricetinae gen. sp. [4] = experiment: Percent change in high-density lipoprotein cholesterol following oral administration of compound in hypercholesterolemic hamsters at 100 mg/kg/day for 14 days
Procedure, shortened: (§2)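 Male Syrian Golden hamsters pre-fed chow plus 0.25% cholesterol for 2 weeks and kept on it. Dosed 100 mg/kg/day by oral gavage in 2% Tween 80/saline for 14 days. Serum total cholesterol and glycerol-blanked triglycerides read enzymatically; lipoproteins separated by FPLC with cholesterol measured in each fraction. % change versus vehicle controls; six per group, p < 0.05.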

Rattus norvegicus [5] = experiment: Percent change in triglycerides following oral administration of compound in normal chow-fed rats at 100 mg/kg/day for 4 days; procedure, shortened: as §1
Rattus norvegicus [6] = experiment: Percent change in total plasma cholesterol following oral administration of compound in normal chow-fed rats at 100 mg/kg/day for 4 days; procedure, shortened: as §1
Cricetinae gen. sp. [7] = experiment: Percent change in very low-density lipoprotein cholesterol following oral administration of compound in hypercholesterolemic hamsters at 100 mg/kg/day for 14 days; procedure, shortened: as §2
Cricetinae gen. sp. [8] = experiment: Percent change in low-density lipoprotein cholesterol following oral administration of compound in hypercholesterolemic hamsters at 100 mg/kg/day for 14 days; procedure, shortened: as §2
Cricetinae gen. sp. [9] = experiment: Percent change in triglycerides following oral administration of compound in hypercholesterolemic hamsters at 100 mg/kg/day for 14 days; procedure, shortened: as §2
Rattus norvegicus [10] = experiment: Percent change in low-density lipoprotein cholesterol following oral administration of compound in normal chow-fed rats at 100 mg/kg/day for 4 days; procedure, shortened: as §1
Cricetinae gen. sp. [11] = experiment: Percent change in total plasma cholesterol following oral administration of compound in hypercholesterolemic hamsters at 100 mg/kg/day for 14 days; procedure, shortened: as §2
Rattus norvegicus [12] = experiment: Percent change in triglycerides in hypercholesterolemic rats at a dose of 100 mg/kg/day for 8 days
Rattus norvegicus [13] = experiment: Percent change in high-density lipoprotein cholesterol following oral administration of compound in normal chow-fed rats at 100 mg/kg/day for 4 days; procedure, shortened: as §1

Structure (SMILES) | Change (Rattus norvegicus [1]) | Change (Rattus norvegicus [2]) | Change (Rattus norvegicus [3]) | Change (Cricetinae gen. sp. [4]) | Change (Rattus norvegicus [5]) | Change (Rattus norvegicus [6]) | Change (Cricetinae gen. sp. [7]) | Change (Cricetinae gen. sp. [8]) | Change (Cricetinae gen. sp. [9]) | Change (Rattus norvegicus [10]) | Change (Cricetinae gen. sp. [11]) | Change (Rattus norvegicus [12]) | Change (Rattus norvegicus [13])
CCN1CC(=O)N(c2cccc(Cl)c2Cl)C1=S | 98% | 11% | 57.9% | 0% | 18.3% | 89.6% | -5.9% | -8.1% | -12.3% | 20.4% | -8% | -23% | 85.3%
CCN1CCC(=O)N(c2c(C)cccc2C)C1=S | 184% | 11% | -5.2% | 0.7% | -11.4% | 70.4% | 22.7% | 24% | 8.6% | 0% | -3% | -12% | 97.4%
Cc1cccc(C)c1N1C(=O)CN(C(C)C)C1=S | 146% | -25% | -10.5% | 1.7% | -42.9% | 56.1% | 8.9% | 17.2% | -7.3% | -5.8% | -3.1% | -43% | 71.2%
CCN1CC(=O)N(c2c(C)cccc2Cl)C1=S | 222% | -34% | 41.4% | 13.8% | -57.1% | 79.8% | -74.4% | -39.1% | -77.1% | -35% | -32.2% | -20% | 62.9%
CCN1CCC(=O)N(c2ccc(Cl)cc2C)C1=S | 126% | 40% | -15% | 47.8% | -53.1% | 80.7% | 6.3% | -26.8% | -30.7% | 38.9% | 2% | -16% | 75.5%
COc1ccc(Cl)cc1N1C(=O)CON(C)C1=S | 78% | 44% | 25% | 23.5% | -7.4% | 67.7% | -32.6% | -20.2% | -26.5% | 8.6% | -7.9% | 7% | 71.3%
C=CCN1CC(=O)N(c2c(C)cccc2C)C1=S | 177% | -5% | -45.8% |  | -29.9% | 86% |  |  |  | -18.8% |  | -45% | 120.4%
CCN1CC(=O)N(c2ccccc2C)C1=S | 164% | 76.5% | 0% |  | -25% | 52.1% |  |  |  | 18.7% |  | 38% | 54.3%
CCN1CC(=O)N(c2ccc(C)cc2C)C1=S | 83% | 25% | 15.6% | 33.3% | -35.4% | 55.5% | 14.5% | -11.6% | 9.6% | 8.3% | 10.7% | -34% | 61.2%
CON1CC(=O)N(c2cc(Cl)ccc2C)C1=S | 160% | 41% | 249.5% |  | -10.8% | 134.4% |  |  |  | 87.5% |  | -62% | 102.4%
CC(C)c1ccccc1N1C(=O)CON(C)C1=S | 95% | 0% | -8.3% |  | -52.7% | 92.4% |  |  |  | 32.1% |  | -16% | 98.2%
Cc1cccc(Cl)c1N1C(=O)CN(C)C1=S | 84% | 17% | 89.4% |  | -37.9% | 71.2% |  |  |  | 0% |  | -56% | 75.7%
CCN1C(=S)N(c2cc(Cl)ccc2C)C(=O)C1OC (stereo unspecified) | 140% | 6% | 83.6% | 57.4% | -10.6% | 102.3% | -35.8% | -19% | -36.4% | 11.9% | 3.8% | -33% | 91.6%
CCN1CC(=O)N(c2ccccc2C(F)(F)F)C1=S | 116% | 18% | 52.6% |  | -6.3% | 67.2% |  |  |  | -13.3% |  | 35% | 103.5%
CCN1CCC(=O)N(c2ccccc2F)C1=S | 72% | 21% | 20.1% |  | -4% | 48.7% |  |  |  | -4% |  | -26% | 55.3%
CN1OCC(=O)N(C(c2ccccc2)c2ccccc2)C1=S | 60% | 22% | -29.3% |  | -44.1% | 17.6% |  |  |  | 43.8% |  | 9% | 33.7%
Cc1ccc(Cl)cc1N1C(=O)C(C)N(C)C1=S (stereo unspecified) | 220% | -8% | 134.7% |  | 207.2% | 276.5% |  |  |  | 800% |  | -58% | 67.9%
CCN1C(=S)N(CC(C)C)C(=O)C1c1ccccc1 (stereo unspecified) | 156% | 7% | 33.3% |  | -1.6% | -8.4% |  |  |  | -9.3% |  | 92% | -3.1%
CCc1cccc(C(C)C)c1N1C(=O)CN(CC)C1=S | 54% | -62% | -50% |  | -12.2% | 30.9% |  |  |  | -22.3% |  | 5% | 48.7%
CCc1cccc(C)c1N1C(=O)CN(CC)C1=S | 112% | -19% | -29.2% |  | -8.2% | 52.8% |  |  |  | -6.5% |  | -10% | 61.9%
CN1OCC(=O)N(c2ccc(C(C)(C)C)cc2)C1=S | 170% | 2% | 176.5% |  | -24.6% | 62% |  |  |  | 2.6% |  | -51% | 61.6%
Cc1ccc(Cl)cc1N1C(=O)CON(C)C1=S | 236% | 5.7% | 23.1% |  | -26.2% | 85.7% |  |  |  | 29.9% |  | -10% | 83.5%
